Measurements pooled from the literature.
Lines come from different studies, so protocols differ. In brackets after ≈: the same amount, converted by molar mass.
Organism: Streptococcus pneumoniae

The MBC of COc1cc(Cc2cnc(N)nc2N)cc(OC)c1OC is reported as 0.25 µg/mL (≈ 0.861 µM) (microbial killing; broth dilution; 48 h).
For O=C(O)CN1C(=O)/C(=C/c2c3ccccc3c(-c3ccc(N(c4ccccc4)c4ccccc4)cc3)c3ccccc23)NC1=S, the MBC was greater than 1000 µg/mL (microbial killing; broth dilution; ATCC49619).
With CN(C)c1ccc(-c2ccc3cc4c(c(O)c3c2)C(=O)C2=C(O)[C@]3(O)C(=O)C(C(N)=O)=C(O)[C@@H](N(C)C)[C@@H]3C[C@@H]2C4)cc1 the MIC was 32 µg/mL (≈ 54.8 µM) (microbial growth; broth dilution; ATCC49619).
The MIC90 of CC[C@H]1OC(=O)[C@H](C)[C@@H](O[C@H]2C[C@@](C)(OC)[C@@H](O)[C@H](C)O2)[C@H](C)[C@@H](O[C@@H]2O[C@H](C)C[C@H](N(C)C)[C@H]2O)[C@](C)(OC)C[C@@H](C)C(=O)[C@H](C)[C@@H](O)[C@]1(C)O is reported as 256 µg/mL (≈ 342 µM) (microbial growth).
CN(C)[C@@H]1C(O)=C(C(N)=O)C(=O)[C@@]2(O)C(O)=C3C(=O)c4c(cc5ccc(-c6cccnc6)cc5c4O)C[C@H]3C[C@@H]12 gave an MIC of 32 µg/mL (≈ 59.1 µM) (microbial growth; broth dilution; ATCC49619).
The MBC of O=c1[nH]cc(F)c(=O)[nH]1 is reported as 0.25 µg/mL (≈ 1.92 µM) (microbial killing; broth dilution; 48 h).
O=C(O)CN1C(=O)/C(=C/c2ccc(-c3ccc(N(c4ccccc4)c4ccccc4)cc3)cc2)SC1=S gave an MBC of 500 µg/mL (≈ 957 µM) (microbial killing; broth dilution; ATCC49619).
With CN(C)c1cc(CNCC(C)(C)C)c(O)c2c1C[C@H]1C[C@H]3[C@H](N(C)C)C(O)=C(C(N)=O)C(=O)[C@@]3(O)C(O)=C1C2=O the MIC was less than 0.06 µg/mL (microbial growth; 157E).
